# Laboratory results published in ChEMBL document CHEMBL1132994, “Synthesis and anticonvulsant and neurotoxic properties of substituted N-phenyl derivatives of the phthalimide pharmacophore” (J Med Chem, 2000).
# “And” between values parts separate entries of the source, which are not always exact repeats. Equal values may be shown once. The source made the active and inactive calls. The rule behind the calls is not given here.
# Columns and labels:
# Mus musculus [1] = assay: Neurotoxicity by rotarod test after intraperitoneal administration at a concentration of 300 mg/kg after 4 hours; Active; format: functional, organism-based; parameters: dose 300 mg/kg
# Rattus norvegicus [2] = assay: Anticonvulsant activity was measured in rats through seizures induced by maximal electroshock (MES) tests by oral administration of drug at a concentration of 30 mg/kg after 2 hours.; format: functional
# Summary of the method: (§1)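 Rats given a single oral dose of 30 or 50 mg/kg, depending on compound; MES protection scored at 15, 30, 60, 120 and 240 min. Activity graded by fraction of animals protected (0-25%, 25-50%, 50-75%, 75-100%); neurotoxicity monitored at the same time points.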
# Mus musculus [3] = assay: Anticonvulsant activity in mice through seizures induced by subcutaneous pentylenetetrazole (scPTZ) tests after ip administration at a concentration of 300 mg/kg after 30 min; Active; format: functional, organism-based; parameters: dose 300 mg/kg
# Rattus norvegicus [4] = assay: (§2) Toxicity screening in rats dosed orally with the compound; No toxicity; format: functional, organism-based
# Summary of the method: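 Rats given a single oral dose of 30 or 50 mg/kg, depending on compound. Minimal neurotoxicity was scored at 15, 30, 60, 120 and 240 min after dosing, alongside the MES test. Scores are graded by the percentage of animals affected.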
# Mus musculus [5] = assay: Anticonvulsant activity in mice through seizures induced by sc pentylenetetrazole (intraperitoneal administration at a concentration of 300 mg/kg after 4 hours; Inactive; format: functional, organism-based; parameters: dose 300 mg/kg
# Mus musculus [6] = assay: Anticonvulsant activity in mice through seizures induced by maximal electroshock (MES) tests after ip administration at a concentration of 100 mg/kg after 30 min; Active; format: functional, organism-based; parameters: dose 100 mg/kg
# Rattus norvegicus [7] = assay: Anticonvulsant activity in rats through seizures induced by maximal electroshock (MES) tests after oral administration at a concentration of 30 mg/kg after 1 hour.; format: functional; summary of the method: as §1
# Rattus norvegicus [8] = assay: Anticonvulsant activity was measured in rats through seizures induced by maximal electroshock (MES) tests by oral administration of drug after 4 hours.; format: functional; summary of the method: as §1
# Rattus norvegicus [9] = assay: Anticonvulsant activity was measured in rats through seizures induced by maximal electroshock (MES) tests by oral administration of drug at a concentration of 30 mg/kg after 15 minutes.; format: functional; summary of the method: as §1
# Mus musculus [10] = assay: Neurotoxicity by rotarod test after intraperitoneal administration at a concentration of 300 mg/kg after 30 minutes; Active; format: functional, organism-based; parameters: dose 300 mg/kg
# Mus musculus [11] = assay: Anticonvulsant activity in mice through seizures induced by maximal electroshock (MES) tests after ip administration at a concentration of 300 mg/kg after 4 hours; Active; format: functional, organism-based; parameters: dose 300 mg/kg
# Rattus norvegicus [12] = assay: Anticonvulsant activity was measured in rats through seizures induced by maximal electroshock (MES) tests by oral administration of drug at a concentration of 30 mg/kg after 30 minutes.; format: functional; summary of the method: as §1
# Mus musculus [13] = organism: Mus musculus; assay: Current response was measured on 100 uM kainate at 100 uM concentration on 7 isolated mouse cortical neurons.; format: functional
# Summary of the method: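 Cultured mouse fetal cortical neurons, whole-cell clamped at -60 mV and 23 °C. Bath had 1 µM glycine, 10 µM picrotoxin, strychnine and tetrodotoxin. Currents evoked by 100 µM kainate pulses with and without 100 µM compound via rapid perfusion; expressed as % of control, mean ± SEM, Student's t-test.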
# Mus musculus [14] = assay: Anticonvulsant activity in mice through seizures induced by subcutaneous pentylenetetrazole (scPTZ) tests after ip administration at a concentration of 300 mg/kg after 4 hours; active; format: functional, organism-based; parameters: dose 300 mg/kg
# Mus musculus [15] = organism: Mus musculus; assay: Current response was measured on 1 uM GABA at 30 uM concentration on 6 isolated mouse cortical neurons.; format: functional
# Mus musculus [16] = organism: Mus musculus; assay: Current response was measured from -60 mV depolarizing voltage steps at 100 uM concentration on 3 N1E-115 neuroblastoma cells.; format: functional
# Summary of the method: (§3)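 Differentiated N1E-115 cells (3-5 days in 2.5% FCS, 2% DMSO), whole-cell clamped at -70 mV at room temperature. Bath had Cd2+ and TEA to block Ca2+ and K+ channels. Na+ currents evoked by steps from -80 to +60 mV after 90 ms prepulses to -90 or -60 mV, measured 1-2 min into compound exposure; reported as % of control.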
# Rattus norvegicus [17] = assay: Effective dose required to assure anticonvulsant protection in 50% of rats dosed orally by MES test.; format: functional; details: po
# Summary of the method: (§4)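 Rats dosed orally; ED50 is the dose giving anticonvulsant protection in 50% of animals in the MES or scPtz test. TD50 is the minimal neurotoxic dose in 50% of animals. Time to peak effect was also determined.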
# Mus musculus [18] = organism: Mus musculus; assay: Current response was measured on 1 uM GABA at 100 uM concentration on 10 isolated mouse cortical neurons.; format: functional
# Mus musculus [19] = assay: Neurotoxicity by rotarod test after intraperitoneal administration at a concentration of 300 mg/kg after 30 minutes; Inactive; format: functional, organism-based; parameters: dose 300 mg/kg
# Mus musculus [20] = organism: Mus musculus; assay: Current response was measured on 1 uM GABA at 10 uM concentration on 5 isolated mouse cortical neurons.; format: functional
# [21] = dose eliciting minimal neurological toxicity in 50% of animals.; format: organism-based; details: rat, in vivo
# Rattus norvegicus [22] = assay: Effective dose required to assure anticonvulsant protection in 50% of rats dosed orally by scPTZ test.; format: functional; details: po; summary of the method: as §4
# Rattus norvegicus [23] = assay: Anticonvulsant activity was measured in rats through seizures induced by maximal electroshock (MES) tests by oral administration of drug after 1 hour.; format: functional; summary of the method: as §1
# Mus musculus [24] = assay: Anticonvulsant activity in mice through seizures induced by maximal electroshock (MES) tests after ip administration at a concentration of 300 mg/kg after 4 hours; Inactive; format: functional, organism-based; parameters: dose 300 mg/kg
# Rattus norvegicus [25] = assay: Anticonvulsant activity was measured in rats through seizures induced by maximal electroshock (MES) tests by oral administration of drug after 15 minutes.; format: functional; summary of the method: as §1
# Rattus norvegicus [26] = assay: Anticonvulsant activity was measured in rats through seizures induced by maximal electroshock (MES) tests by oral administration of drug after 30 minutes.; format: functional; summary of the method: as §1
# Mus musculus [27] = assay: Anticonvulsant activity in mice through seizures induced by maximal electroshock (MES) tests after ip administration at a concentration of 100 mg/kg after 30 min; active; format: functional, organism-based; parameters: dose 100 mg/kg
# Rattus norvegicus [28] = assay: as §2; format: organism-based; details: in vivo, po
# Rattus norvegicus [29] = assay: Anticonvulsant activity was measured in rats through seizures induced by maximal electroshock (MES) tests by oral administration of drug after 2 hours.; format: functional; summary of the method: as §1
# Mus musculus [30] = organism: Mus musculus; assay: Current response was measured from -90 mV depolarizing voltage steps at 100 uM concentration on 5 N1E-115 neuroblastoma cells.; format: functional; summary of the method: as §3
# Mus musculus [31] = assay: Anticonvulsant activity in mice through seizures induced by sc pentylenetetrazole (intraperitoneal administration at a concentration of 300 mg/kg after 30 min; active; format: functional, organism-based; parameters: dose 300 mg/kg
# Mus musculus [32] = assay: Neurotoxicity determined by rotarod test after intraperitoneal administration at a concentration of 300 mg/kg after 4 hours; Inactive; format: functional, organism-based; parameters: dose 300 mg/kg
smiles,measurement,setting,value
Nc1cccc(N2C(=O)c3ccccc3C2=O)c1,Activity,Mus musculus [1],Active
same,Activity in animals,Rattus norvegicus [2],75%
same,Activity,Mus musculus [3],Active
same,Toxicity,Rattus norvegicus [4],Not toxic
same,Activity,Mus musculus [5],inactive
same,Activity,Mus musculus [6],Active
same,Activity in animals,Rattus norvegicus [7],75%
same,Activity in animals,Rattus norvegicus [8],100%
same,Activity in animals,Rattus norvegicus [9],50%
same,Activity,Mus musculus [10],Active
same,Activity,Mus musculus [11],Active
same,Activity in animals,Rattus norvegicus [12],100%
Nc1ccc(N2C(=O)c3ccccc3C2=O)c(Cl)c1,Response,Mus musculus [13],74%
same,Activity,Mus musculus [14],Active
same,Response,Mus musculus [15],142%
same,Response,Mus musculus [16],49%
same,ED50,Rattus norvegicus [17],5.7 mg/kg
same,Response,Mus musculus [18],118%
same,Activity,Mus musculus [19],inactive
same,Response,Mus musculus [20],174% and 99%
same,TD50,[21],> 500 mg/kg
same,ED50,Rattus norvegicus [22],> 250 mg/kg
same,Activity in animals,Rattus norvegicus [23],100%
same,Activity,Mus musculus [24],inactive
same,Activity in animals,Rattus norvegicus [25],75%
same,Activity in animals,Rattus norvegicus [8],100%
same,Activity in animals,Rattus norvegicus [26],100%
same,Activity,Mus musculus [27],Active
same,Toxicity,Rattus norvegicus [28],No toxicity
same,Activity in animals,Rattus norvegicus [29],100%
same,Response,Mus musculus [30],62%
same,Activity,Mus musculus [31],Active
same,Activity,Mus musculus [32],inactive
